Reference: ChEMBL document CHEMBL1156929, “Synthesis, biological evaluation, and molecular modeling of 1-benzyl-1H-imidazoles as selective inhibitors of aldosterone synthase (CYP11B2)” (J Med Chem, 2010)

Tests used:
[1] = target: T1, Cytochrome P450 11B2, mitochondrial (Homo sapiens, UniProt P19099); assay: Inhibition of human CYP11B2 expressed in chinese hamster V79 cells; assay type: cell-based
T1 sequence (P19099 whole entry): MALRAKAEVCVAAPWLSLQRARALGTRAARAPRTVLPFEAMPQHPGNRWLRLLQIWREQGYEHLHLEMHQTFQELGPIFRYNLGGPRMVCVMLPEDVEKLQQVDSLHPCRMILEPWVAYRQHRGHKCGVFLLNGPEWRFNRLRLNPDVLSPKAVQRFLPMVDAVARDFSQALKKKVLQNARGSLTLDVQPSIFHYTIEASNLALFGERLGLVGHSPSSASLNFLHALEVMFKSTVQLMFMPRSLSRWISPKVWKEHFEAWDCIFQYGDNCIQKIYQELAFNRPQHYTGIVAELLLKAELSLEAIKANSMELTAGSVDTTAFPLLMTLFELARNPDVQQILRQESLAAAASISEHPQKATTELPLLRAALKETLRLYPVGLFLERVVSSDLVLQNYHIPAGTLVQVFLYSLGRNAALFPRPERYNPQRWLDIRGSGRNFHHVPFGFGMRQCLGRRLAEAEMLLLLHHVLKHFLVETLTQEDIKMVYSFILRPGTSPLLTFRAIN
Procedure, shortened: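 Confluent V79 cells stably overexpressing human CYP11B2, 37 °C, 5% CO2. […] Steroids were extracted from medium with diethylether at pH 10.5 and quantified by HPLC (UV 243 nm) using peak-area ratios to methylprednisolone internal standard. IC50 from at least five concentrations, fitted to vi = v0/(1+I/IC50).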

[2] = target: T2, Cytochrome P450 11B1, mitochondrial (Homo sapiens, UniProt P15538); assay: Inhibition of human CYP11B1 expressed in chinese hamster V79 cells; assay type: cell-based
T2 sequence (P15538 whole entry): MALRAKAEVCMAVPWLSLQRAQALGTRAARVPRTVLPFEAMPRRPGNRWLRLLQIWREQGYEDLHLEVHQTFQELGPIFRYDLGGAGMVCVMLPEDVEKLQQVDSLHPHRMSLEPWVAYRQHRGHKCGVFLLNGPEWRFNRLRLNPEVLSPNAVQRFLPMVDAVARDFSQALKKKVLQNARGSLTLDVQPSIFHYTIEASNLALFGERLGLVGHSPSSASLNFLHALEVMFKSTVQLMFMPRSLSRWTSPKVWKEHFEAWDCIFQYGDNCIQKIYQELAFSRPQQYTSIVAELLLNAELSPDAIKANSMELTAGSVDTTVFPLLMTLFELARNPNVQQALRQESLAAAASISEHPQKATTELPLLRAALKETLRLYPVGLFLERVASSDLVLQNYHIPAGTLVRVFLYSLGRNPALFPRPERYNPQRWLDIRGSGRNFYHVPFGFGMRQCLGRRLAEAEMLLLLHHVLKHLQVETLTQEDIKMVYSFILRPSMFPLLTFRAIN

Compound	IC50 ([1]; read-out: IC50)	IC50 ([2]; read-out: IC50)	IC50 [1]	IC50 ([2]; read-out: pIC50 (converted))
Cc1cncn1Cc1ccc(C#N)cc1	12 nM	–	–	–
N#Cc1cccc(Cn2ccnc2)c1	> 1000 nM	> 1000 nM	> 1000 nM	–
Brc1ccc(Cn2ccnc2)cc1	479 nM	211 nM	–	–
N#Cc1ccc(Cn2ccnc2)cc1	372 nM	368 nM	–	–
Fc1ccc(Cn2ccnc2)cc1	330 nM	494 nM	–	–
Clc1ccc(Cn2ccnc2)cc1	> 1000 nM	> 1000 nM	> 1000 nM	–
c1ccc(Cn2cncc2-c2ccccc2)cc1	11 nM	4.8 nM	–	–
OCc1ccc(Cn2ccnc2)cc1	> 1000 nM	695 nM	> 1000 nM	–
OCCCc1cncn1Cc1ccc(F)cc1	16 nM	–	–	–
COc1ccc(Cn2cncc2-c2ccccc2)cc1	14 nM	11 nM	–	–
COC(=O)c1cncn1Cc1ccc(C#N)cc1	7 nM	–	–	–
Clc1ccc(Cn2cncc2-c2ccccc2)cc1	5.8 nM	25 nM	–	–
Brc1ccc(Cn2cncc2-c2ccccc2)cc1	5.1 nM	7 nM	–	–
OCc1cccc(Cn2ccnc2)c1	1170 nM	206 nM	–	–
Nc1cccc(Cn2ccnc2)c1	600 nM	390 nM	–	–
COc1ccc(Cn2cncc2CCCO)cc1	59 nM	–	–	–
N#Cc1ccc(Cn2cncc2-c2ccccc2)cc1	–	28 nM	–	–
Nc1ccc(Cn2ccnc2)cc1	> 1000 nM	236 nM	> 1000 nM	–
Fc1cccc(Cn2ccnc2)c1	815 nM	206 nM	–	–
Brc1cccc(Cn2ccnc2)c1	365 nM	143 nM	–	–
N#Cc1ccc(Cn2cncc2CCCO)cc1	13 nM	48 nM	–	–

Compound	IC50 ([1]; read-out: IC50)	IC50 ([2]; read-out: IC50)	IC50 [1]	IC50 ([2]; read-out: pIC50 (converted))
OCCCc1cncn1Cc1ccc(Cl)cc1	55 nM	44 nM	–	–
N#Cc1ccc(Cn2cncc2-c2cccc(F)c2)cc1	–	–	–	32.4 nM
N#Cc1ccc(Cn2cncc2-c2ccc(F)cc2)cc1	25 nM	27 nM	–	–
OCCCc1cncn1Cc1ccc(Br)cc1	6.2 nM	18 nM	–	–
N#Cc1ccc(Cn2cncc2Br)cc1	23 nM	73 nM	–	–
N#Cc1ccc(Cn2cncc2CO)cc1	29 nM	–	–	282 nM
N#Cc1ccc(Cn2cncc2-c2ccncc2)cc1	407 nM	307 nM	–	–
N#Cc1ccc(Cn2cncc2-c2ccccc2F)cc1	2.3 nM	20 nM	–	–
COC(=O)CCc1cncn1Cc1ccc(F)cc1	50 nM	104 nM	–	–
COC(=O)CCc1cncn1Cc1ccc(Cl)cc1	177 nM	123 nM	–	–
COC(=O)CCc1cncn1Cc1ccc(OC)cc1	121 nM	111 nM	–	–
Cc1ccc(-c2cncn2Cc2ccc(C#N)cc2)cc1	117 nM	130 nM	–	–
Cc1cccc(-c2cncn2Cc2ccc(C#N)cc2)c1	5.2 nM	6.2 nM	–	–
COC(=O)CCc1cncn1Cc1ccccc1	193 nM	326 nM	–	–
Clc1cccc(Cn2ccnc2)c1	457 nM	151 nM	–	–
Fc1ccc(Cn2cncc2-c2ccccc2)cc1	11 nM	16 nM	–	–
Cc1ccccc1-c1cncn1Cc1ccc(C#N)cc1	3.7 nM	5.7 nM	–	–
OCCCc1cncn1Cc1ccccc1	286 nM	181 nM	–	–
c1ccc(Cn2ccnc2)cc1 [BENZYLIMIDAZOLE]	1800 nM	709 nM	–	–
CCOC(=O)c1cncn1[C@H](C)c1ccccc1 [ETOMIDATE]	1.7 nM	–	–	–
